The results in this text go back to ChEMBL document CHEMBL4513216, “Probing the Open Global Health Chemical Diversity Library for Multistage-Active Starting Points for Next-Generation Antimalarials” (ACS Infect Dis, 2020).

SMILES strings stand for the structures.

The nature of the data set: Toxicity liver stage against HepG2, at 10uM. Also on record: test concentration 10 uM, cell line HepG2-A16-CD81EGFP. The conditions noted are these: human, HepG2-A16-CD81EGFP cells; read-out: INHIBITION
It is filed as cell-based. The essentials:
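Uninfected HepG2-A16-CD81EGFP cells, 3 × 10^3 per well, 1536-well, plated on prespotted compound at 10 μM final, parasite-free screening media added to match infected plates; puromycin 10 μM positive, DMSO 0.5% negative; run in parallel with 48 h PbLuc assay at 37 °C, 5% CO2; viability by CellTiter-Glo luminescence, normalized to controls.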
For the molecule `COCCN1CCN(C(=O)C[C@@H]2C[C@@H](C(C)C)[C@H](CO)C=C2C)CC1`, the cytotoxicity at 10 µM was found to be 4.82%.
The result for `COCC(=O)NC[C@H]1C[C@@H]2CCN1C[C@@H]2CN(C)c1ccccc1` reads -2.17%; that for `COc1ccccc1NC(=O)N1CCCC1c1ccco1` (configuration not stated), -4.78%; that for `CCC1CN(CC(=O)NCCN2CCCCCC2)c2ccccc2S1` (configuration not stated), -1.14%.
As for `Cc1cc2c(N)nc(=O)n(CC(=O)Nc3ccccc3)c2s1`, the cytotoxicity at 10 µM came to 1.54%.
The result for `Cc1ccc(S(=O)(=O)Nc2c(C)nc(N3CCCC3)nc2C)cc1` reads -0.243%.
For `CN1[C@@H](C(=O)NCC2CC2)C[C@@H]2CN(Cc3ccoc3)C[C@@H]21` the value was 3.88%; for `Cc1cc(C(=O)N2C[C@@H]3COC[C@]3(COCc3cccnc3)C2)no1`, -16.1%.
Regarding `CCS(=O)(=O)Nc1cnn(Cc2cccc(Cl)c2)c1`, the cytotoxicity at 10 µM was -11.5%.
Regarding `Cn1nnc(NCc2ccc(-c3ccc(Br)cc3)o2)n1`, the cytotoxicity at 10 µM is -11.1%.
For the molecule `CCn1ncc(Cl)c1CN(C)C(=O)CCn1ncc(Br)c1C`, the cytotoxicity at 10 µM worked out at 2.93%.
The result for `CN(C)c1nccc(C2CN(C(=O)CO)C2)n1` reads -10.6%; that for `CC(=O)N1CCC(Cc2cnc(-c3c(C)n[nH]c3C)cn2)CC1`, -21.7%.
For `Cc1noc(C)c1-c1cncc(C2CCCN2Cc2ncccc2F)n1` (configuration not stated) the value was 7.84%; for `O=C(COc1cccc(F)c1)N1CCCCC1c1ccn2ccnc2n1` (configuration not stated), -6.11%.
For `CNC(=O)C1(c2cnccn2)CCCN1C(=O)c1cccc(F)c1` (configuration not stated) the value was -29.6%; for `O=c1[nH]c2ncccc2n1C1CCCCC1`, 3.16%.
Consider `CCn1c(C)cc(C(=O)Nc2ccccc2CN(C)C(C)=O)c1C`, for which the cytotoxicity at 10 µM was -1.03%.
The result for `CN(C)CCOc1ccccc1N1CCN(C(=O)c2ccoc2)CC1` reads 24.8%; that for `CCNC(=O)Nc1cccc(F)c1C(=O)NC1CCCC1`, 5.69%.
`Cc1ccccc1S(=O)(=O)Cc1nsc(N(C)C)n1`: the cytotoxicity at 10 µM is -4.45%.
The result for `COCCN1CC(C(=O)N(C)Cc2ccc(Cl)s2)CC1=O` (configuration not stated) reads 8.69%.
For `COc1ccc(OC)c(CN2CCN(Cc3cscn3)CC2)c1` the value was -7.15%; for `CNC(=O)c1cc(NC(=O)Nc2cnn(CC(C)C)c2)ccc1F`, -3.79%; for `NC(=O)NC1CCN(Cc2ccc(Br)c(F)c2)CC1`, -1.57%.
The result for `Cc1cc(C(=O)Nc2cc(C3CC3)n[nH]2)c2c(C)nn(C)c2n1` reads -2.14%; that for `CC(C)C(NC(=O)Cc1ccccc1)C(=O)NCc1ccc(O)nc1` (configuration not stated), 0.833%; that for `CC(C)C(C)N(C(=O)Cn1nc2n(c1=O)CCCCC2)C1CC1` (configuration not stated), -5.77%.
Take `c1ccc2nc(N3CCCCC3)c(NCc3nnc4n3CCC4)nc2c1`: the cytotoxicity at 10 µM is 2.48%.
The result for `CN(C)c1cc2c(nn1)CCN(C(=O)c1cc3c(s1)CCC3)C2` reads -6.97%; that for `CCS(=O)(=O)CC(=O)N1CCCC(c2noc(C(C)C)n2)C1` (configuration not stated), -4.78%; that for `CCOc1ccc(Cl)cc1CCNC(=O)N1CCCC(CO)C1` (configuration not stated), 5.46%.
As for `CC(CC(=O)N1CCC(c2nnc3n2CCC3)CC1)n1cccc1` (configuration not stated), the cytotoxicity at 10 µM was 8.11%.
On to `Cc1csc(CN(C)C(=O)Nc2cnn(CC3CCCO3)c2)n1` (configuration not stated), for which the cytotoxicity at 10 µM is -3.28%.
The result for `Cc1nn(C)c(C)c1CC(=O)NCc1cccnc1N1CCOCC1` reads -139%; that for `CCOc1ccc(NC(C)C(=O)NCCc2cccs2)cc1CO` (configuration not stated), -6.79%.
Take `CCCN(C(=O)c1csnn1)C1CCCN(Cc2ccccc2)C1` (configuration not stated): the cytotoxicity at 10 µM was -4.38%.
For `N#Cc1cccc(OCCCN2CCN(C(=O)c3ccoc3)CC2)c1` the value was 3.57%; for `CN(CC1CC1)C(=O)CN1CCCC1c1cnn(C)c1` (configuration not stated), 2.01%.
For `Cc1noc(CCNS(=O)(=O)N2CCCC2c2ccc(C)o2)n1` (configuration not stated) the value was -10%.
The result for `O=C(CN1CCc2[nH]c3ccccc3c2C1)NCc1ccco1` reads -3.04%; that for `COc1ccc(CNCCc2ccn(-c3ccccc3)n2)cc1O`, -0.13%.
On to `CNC(=O)CCc1cccc(OC2CCCC2)c1`, for which the cytotoxicity at 10 µM was -0.408%.
With `Cc1cc(C)n(C2CN(c3ncnc4c3CCC4)C2)n1`, the cytotoxicity at 10 µM was found to be 8.09%.
For `Cn1ncnc1CNc1ccccc1C(=O)NC(C)(C)C` the value was 3.9%; for `Cc1cc(C2CCCN(CCC(=O)N3CCc4ccccc43)C2)n[nH]1` (configuration not stated), -7.9%; for `CC(=O)c1ccc(Cl)c(Cl)c1OCC(=O)NC(N)=O`, 7.49%.
For `CNC(=O)CN1CCC(NC(=O)Cc2ccccc2OC(C)C)CC1` the value was -2.14%; for `COCC(=O)NCC[C@H]1CC(C)(C)Oc2ccc(OC)cc21`, -5.36%.
The result for `O=C(CSCC1CC1)N1CCC2(CCCN(C3CCOCC3)C2=O)C1` (configuration not stated) reads -127%; that for `COc1ccccc1C(O)CNc1nccc(-c2ccc(C)nc2C)n1` (configuration not stated), 8.95%; that for `CCSc1ncc(CN(Cc2cnn(C)c2)CC(C)C)cn1`, -7.53%.
In the case of `CS(=O)(=O)NCc1cc2n(n1)CCCN(Cc1ccc(Cl)s1)C2`, the cytotoxicity at 10 µM was 2.81%.
For the molecule `COCCn1c(CN2CCCO2)cnc1S(=O)(=O)CC1CCCCC1`, the cytotoxicity at 10 µM was -8.62%.
Turning to `CCN1CC2(CCN(CCOc3ccc(F)cc3)CC2)CC1=O`, the cytotoxicity at 10 µM stood at 8.12%.
As for `CCc1csc(CCNC(=O)CC2CCN(C(C)C)CC2)n1`, the cytotoxicity at 10 µM was determined as 6.62%.
`COc1ccc(OC)c2c(C)cc(N(C)CCO)nc12`: the cytotoxicity at 10 µM was found to be 6.36%.
As for `Cc1ccc(CN2CCNC(=O)C2CC(=O)N2CCSCC2)o1` (configuration not stated), the cytotoxicity at 10 µM amounted to 4.48%.
For `Nc1cc(C(=O)NCC2CCN(Cc3ccncc3F)C2)ccn1` (configuration not stated) the value was -24.2%; for `Cc1ncsc1CCN(C)Cc1cc2n(n1)CCN(Cc1ccco1)C2`, -4.93%; for `CN1CCC2(CC1)CCN(C(=O)c1onc3ccccc13)C2`, -9.14%.
Turning to `COc1ccc(CNC(=O)N2CCN(C)[C@@H]3CS(=O)(=O)C[C@@H]32)cc1`, the cytotoxicity at 10 µM was determined as 8.64%.
In the case of `CCC(C)N(Cc1cccnc1)C(=O)c1ccc(F)c(O)c1` (configuration not stated), the cytotoxicity at 10 µM came to 1.87%.
Consider `CN1CC2(CCCN(Cc3ccccc3OCC(=O)O)C2)OC1=O` (configuration not stated), for which the cytotoxicity at 10 µM is -6.64%.
The result for `Cc1nnc(CCNC(=O)c2coc(CN3CCOCC3)c2)s1` reads -9.21%; that for `COc1cccc(C(=O)N2CCC3(CCC(=O)N(C(C)C)C3)CC2)c1C`, -3.21%.
The result for `CC[C@H](C)[C@@H](CO)NC(C)Cc1ccccc1F` (some centres not stated) reads -7.36%; that for `CCCc1nnc(N2CCN(c3ccccc3OCC)CC2)o1`, 3.88%; that for `Cc1cccc(CN2CCc3c(nc(N4CCC(C)CC4)[nH]c3=O)C2)n1`, -1.75%.
Regarding `Cc1nnc(NCc2ccccc2F)c(C#N)c1C`, the cytotoxicity at 10 µM was -9.71%.
With `CC(NC(=O)NCCCN1CCCC1)c1nncn1C` (configuration not stated), the cytotoxicity at 10 µM is -0.373%.
The result for `COc1cc(CNCC(O)c2ccc(F)cc2F)cc2c1OCO2` (configuration not stated) reads -1.37%; that for `CCS(=O)(=O)c1ccccc1N1CCC(NC2CCCC2)CC1`, -2.63%.
Consider `CCc1nc(CNCCn2cc(C)cn2)no1`, for which the cytotoxicity at 10 µM was -4.32%.
With `Cn1cc(C2CCCN2C(=O)CCCOc2ccccc2F)cn1` (configuration not stated), the cytotoxicity at 10 µM was 0.2%.
For `Cc1noc(CCCC(=O)N2CCCC2c2ccsc2)n1` (configuration not stated) the value was -3.02%; for `CS(=O)(=O)NCCN1CCCC1c1noc(C2CC2)n1` (configuration not stated), -23.7%; for `Cc1n[nH]c(C2CN(Cc3nnc(C4CCC4)o3)CCO2)n1` (configuration not stated), -3.72%.
`c1ccc(-c2nnc(CN3CCOC(Cn4cccn4)C3)o2)cc1` (configuration not stated): the cytotoxicity at 10 µM is -2.48%.
For `Cc1n[nH]c(C2CN(C(=O)c3cc4c(s3)CCC4)CCO2)n1` (configuration not stated) the value was -5.65%; for `Cc1nc(C(=O)N2CCCC2c2noc(C)n2)c[nH]1` (configuration not stated), -4.95%; for `CC(C)c1ccc(S(=O)(=O)N2CSCC2C(=O)NCC(F)(F)F)cc1` (configuration not stated), -13.3%.
For `Fc1ccc(OCCNCCn2cccn2)cc1` the value was -4.17%; for `CC(C)c1nc(C2CCCN2C(=O)c2ccc(N(C)C)nn2)no1` (configuration not stated), -8.11%; for `Cc1nc(CN(C)C2CCN(CC(=O)NC3CCOCC3)C2)no1` (configuration not stated), -7.15%.
The result for `CC(C(=O)NCc1ccnc(N2CCCC2)c1)n1cncn1` (configuration not stated) reads -3.43%; that for `O=C(c1cccc2[nH]ncc12)N1CCCC1c1noc(C2CC2)n1` (configuration not stated), -2.91%.
`CCn1cc(NC(=O)C2CCN(Cc3noc(C(C)C)n3)CC2)cn1`: the cytotoxicity at 10 µM was found to be 0.89%.
For `COc1ccnc(N2CCN(C(=O)NCc3ccc(C)s3)CC2)n1` the value was -2.45%.
The result for `COCCOc1ccc(NC(=O)N2CCCC2c2cc(C)no2)cn1` (configuration not stated) reads 5.32%; that for `CN1CCN(Cc2ccncc2)C(=O)C12CCN(Cc1ccsc1)CC2`, 3.03%.
For `CCOCC1CN(C(=O)c2ccncn2)Cc2cnn(C)c21` (configuration not stated) the value was -143%; for `CC(C)CN1CC[C@@H]2[C@@H]1CCN2S(=O)(=O)c1cccs1`, 2.61%.
For the molecule `CC(C)c1nn(C)c(Cl)c1CNCc1ccc2c(c1)OCCO2`, the cytotoxicity at 10 µM was -1.64%.
The result for `O=C(CC1CC1)NC[C@]12COC[C@H]1CN(c1ncc(F)cn1)C2` reads -141%; that for `Cc1n[nH]cc1CNCC(O)c1ccc(F)c(F)c1` (configuration not stated), 6.8%.
Consider `CN(C)S(=O)(=O)N1C[C@H]2CC[C@@H](C1)N(Cc1ccc(F)c(F)c1)C2`, for which the cytotoxicity at 10 µM is 1.05%.
